Assays:
[1] = target: T1, Gonadotropin-releasing hormone receptor (Homo sapiens, UniProt P30968); experiment: Binding affinity towards human gonadotropin releasing hormone receptor using des-Gly10[125I]Tyr5,D-Leu6,NMeLeu7,Pro9-NEt]GnRH as radioligand expressed in HEK293 cells; type: cell-based
T1 sequence (P30968 whole entry): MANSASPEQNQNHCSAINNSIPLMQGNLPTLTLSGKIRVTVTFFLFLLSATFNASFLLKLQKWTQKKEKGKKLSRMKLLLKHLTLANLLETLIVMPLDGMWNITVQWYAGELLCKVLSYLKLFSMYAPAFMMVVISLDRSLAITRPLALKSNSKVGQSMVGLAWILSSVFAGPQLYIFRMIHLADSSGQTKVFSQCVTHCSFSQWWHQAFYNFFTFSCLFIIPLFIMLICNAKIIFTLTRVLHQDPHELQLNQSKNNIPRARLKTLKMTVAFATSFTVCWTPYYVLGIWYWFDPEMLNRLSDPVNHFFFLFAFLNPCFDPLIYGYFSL
Outline: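 Competitive displacement at cloned human GnRH receptor expressed in HEK293 cells, 96-well filtration format. Three to eight independent experiments.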

[2] = target: T2, Gonadotropin-releasing hormone receptor (Rattus norvegicus, UniProt P30969); experiment: Tested for binding affinity towards rat gonadotropin releasing hormone receptor
T2 sequence (P30969 whole entry): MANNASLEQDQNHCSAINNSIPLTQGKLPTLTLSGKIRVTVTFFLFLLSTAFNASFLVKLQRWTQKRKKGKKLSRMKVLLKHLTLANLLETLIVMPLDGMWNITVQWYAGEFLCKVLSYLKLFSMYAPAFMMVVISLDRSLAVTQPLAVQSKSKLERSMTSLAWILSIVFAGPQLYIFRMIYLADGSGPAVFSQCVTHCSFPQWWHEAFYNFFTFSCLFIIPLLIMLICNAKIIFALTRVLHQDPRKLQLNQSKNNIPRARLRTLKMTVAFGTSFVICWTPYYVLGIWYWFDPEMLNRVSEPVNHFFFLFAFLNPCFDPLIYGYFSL

[3] = Volume of distribution in mouse; type: ADME, organism-based; details: in vivo
Outline: (§1)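 Mice dosed orally and intravenously at 10 mg/kg. Pharmacokinetic parameters derived from plasma exposure after each route.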

[4] = Bioavailability in mouse; type: ADME, organism-based; details: in vivo; outline: as §1
[5] = Half life in mouse; type: ADME, organism-based; details: in vivo; outline: as §1
[6] = Clearance in mouse; type: ADME, organism-based; details: in vivo; outline: as §1
[7] = Inhibitory concentration of compound against GnRH stimulated calcium flux in transfected cells; type: functional, cell-based
Outline: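 GnRH-stimulated Ca2+ flux measured in hGnRH receptor-transfected cells. Inhibition tested across a concentration series, with IC50 taken from the dose-response curve.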

Row | Ki [1] | Compound | further results
1 | 595 nM | COc1cccc(-c2c(C)n(Cc3c(F)cccc3F)c(=O)n(C[C@@H](C)N)c2=O)c1F | –
2 | 39 nM | COc1cccc(-c2c(C)n(Cc3c(F)cccc3F)c(=O)n(C[C@@H](N)CC(C)C)c2=O)c1F | –
3 | 8.1 nM | CN[C@@H](Cc1ccccc1)Cn1c(=O)c(-c2cccc(OC)c2F)c(C)n(Cc2c(F)cccc2F)c1=O | Ki [2]: 11000 nM; Vd [3]: 6.9 L/kg; bioavailability [4]: 42%; half-life [5]: 48 min; clearance [6]: 97.2 mL/min/kg; IC50 [7]: 20 nM
4 | 10 nM | COc1cccc(-c2c(C)n(Cc3c(F)cccc3F)c(=O)n(C[C@H](N)C3CCCC3)c2=O)c1F | –
5 | 1.2 nM | CN[C@H](CC(C)C)Cn1c(=O)c(-c2cccc(OC)c2F)c(C)n(Cc2c(F)cccc2F)c1=O | –
6 | 71 nM | COc1cccc(-c2c(C)n(Cc3c(F)cccc3F)c(=O)n(C[C@H](N)CC(C)(C)C)c2=O)c1F | –
7 | 6.4 nM | COc1cccc(-c2c(C)n(Cc3c(F)cccc3F)c(=O)n(C[C@H](N)CC(C)C)c2=O)c1F | Vd [3]: 3.9 L/kg; bioavailability [4]: 6%; half-life [5]: 42 min; clearance [6]: 65.7 mL/min/kg
8 | 6.5 nM | COc1cccc(-c2c(C)n(Cc3c(F)cccc3F)c(=O)n(C[C@H](N)C3CCCCC3)c2=O)c1F | Vd [3]: 7.3 L/kg; bioavailability [4]: 11%; half-life [5]: 78 min; clearance [6]: 65.4 mL/min/kg; IC50 [7]: 60 nM
9 | > 10000 nM | COc1cccc(-c2c(C)n(Cc3c(F)cccc3F)c(=O)n(C[C@H](C)N)c2=O)c1F | –
10 | 973 nM | COc1cccc(-c2c(C)n(Cc3c(F)cccc3F)c(=O)n(C[C@@H](N)C(C)C)c2=O)c1F | –
11 | 51 nM | COc1cccc(-c2c(C)n(Cc3c(F)cccc3F)c(=O)n(C[C@H](N)C(C)C)c2=O)c1F | –
12 | 965 nM | COc1cccc(-c2c(C)n(Cc3c(F)cccc3F)c(=O)n(C[C@@H](N)CCc3ccccc3)c2=O)c1F | –
13 | 51 nM | COc1cccc(-c2c(C)n(Cc3c(F)cccc3F)c(=O)n(C[C@H](C)NCc3ccccc3)c2=O)c1F | Vd [3]: 7.9 L/kg; bioavailability [4]: 3%; half-life [5]: 66 min; clearance [6]: 81.3 mL/min/kg
14 | 2.4 nM | COc1cccc(-c2c(C)n(Cc3c(F)cccc3F)c(=O)n(C[C@H](C3CCCC3)N(C)C)c2=O)c1F | –
15 | 4.1 nM | COc1cccc(-c2c(C)n(Cc3c(F)cccc3F)c(=O)n(C[C@@H](C3CCCCC3)N(C)C)c2=O)c1F | –
16 | 94 nM | COc1cccc(-c2c(C)n(Cc3c(F)cccc3F)c(=O)n(C[C@@H](N)C3CCCC3)c2=O)c1F | –
17 | 23 nM | COc1cccc(-c2c(C)n(Cc3c(F)cccc3F)c(=O)n(C[C@H](NC(C)C)C3CCCCC3)c2=O)c1F | –
18 | 46 nM | COc1cccc(-c2c(C)n(Cc3c(F)cccc3F)c(=O)n(CC(N)C3CCCCC3)c2=O)c1F (single isomer, unassigned) | –
19 | 16 nM | COc1cccc(-c2c(C)n(Cc3c(F)cccc3F)c(=O)n(C[C@@H](N)Cc3ccccc3)c2=O)c1F | Vd [3]: 4.9 L/kg; bioavailability [4]: 11%; half-life [5]: 54 min; clearance [6]: 65.6 mL/min/kg
20 | 7.9 nM | COc1cccc(-c2c(C)n(Cc3c(F)cccc3F)c(=O)n(C[C@H](Cc3ccccc3)N(C)C)c2=O)c1F | –
21 | 12 nM | COc1cccc(-c2c(C)n(Cc3c(F)cccc3F)c(=O)n(C[C@@H](CC(C)C)NC(C)C)c2=O)c1F | –
22 | 12 nM | COc1cccc(-c2c(C)n(Cc3c(F)cccc3F)c(=O)n(C[C@H](NC(C)C)C3CCCC3)c2=O)c1F | –
23 | 0.6 nM | COc1cccc(-c2c(C)n(Cc3c(F)cccc3F)c(=O)n(C[C@@H](C3CCCC3)N(C)C)c2=O)c1F | –
24 | 66 nM | COc1cccc(-c2c(C)n(Cc3c(F)cccc3F)c(=O)n(C[C@H](N)Cc3ccccc3)c2=O)c1F | –
